Laboratory results published in ChEMBL document CHEMBL1143718, “Synthesis and structure-activity relationships study of novel anti-tumor carbamate anhydrovinblastine analogues” (Bioorg Med Chem, 2007).

What was measured:
HeLa = experiment: Cytotoxicity against human HeLa cells after 72 hrs by SRB assay; format: functional, cell-based
Procedure, shortened: (§1)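 Ditartrate salts tested. ATCC A549 or HeLa cells seeded at 6000 cells/well and attached overnight, then treated in triplicate with graded concentrations, 37 °C, 72 h. Fixed with 10% TCA at 4 °C for 60 min, stained with 0.4% SRB, bound dye dissolved in Tris, A515 read. IC50 by Logit method, mean of three independent tests.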

A549 [1] = experiment: Cytotoxicity against human A549 cells after 72 hrs by SRB assay; format: functional, cell-based; conditions: A549, 72 h; procedure, shortened: as §1
A549 [2] = experiment: Antitumor activity in nude BALB/c mouse bearing A549 cell xenografts assessed as relative tumor volume at 6 mg/kg, iv; format: functional, Homo sapiens
Procedure, shortened: (§2)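 Female 7-week-old SPF BALB/cA-nude mice (18-22 g), 2.5 × 10^6 A549 cells implanted s.c. in axilla. Dosing at tumor volume 100-300 mm3, single i.v. dose on day 1. Tumor volume and body weight measured three times a week. Relative tumor volume and body weight reported initial/end. Groups of 6 treated, 12 controls. Means ± SD.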

A549 [3] = experiment: Antitumor activity in nude BALB/c mouse bearing A549 cell xenografts assessed as tumor growth inhibition at 1.5 mg/kg, iv after 12 days; format: functional, Homo sapiens; conditions: A549, 288 h
Procedure, shortened: (§3)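 A549 s.c. axillary xenografts (2.5 × 10^6 cells) in female 7-week-old SPF BALB/cA-nude mice. Single i.v. dose on day 1 once tumors reached 100-300 mm3. Inhibition = (control mean relative tumor volume − treated)/control × 100%, on day 12 after dosing. Groups of 6, controls 12. Significance by Student's t test.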

Mus musculus [4] = experiment: Effect on Body weight in nude BALB/c mouse bearing A549 cell xenografts at 1.5 mg/kg, iv; format: functional; procedure, shortened: as §2
A549 [5] = experiment: Antitumor activity in nude BALB/c mouse bearing A549 cell xenografts assessed as tumor growth inhibition at 6 mg/kg, iv after 12 days; format: functional, Homo sapiens; conditions: A549, 288 h; procedure, shortened: as §3
A549 [6] = experiment: Antitumor activity in nude BALB/c mouse bearing A549 cell xenografts assessed as relative tumor volume at 3 mg/kg, iv; format: functional, Homo sapiens; procedure, shortened: as §2
A549 [7] = experiment: Antitumor activity in nude BALB/c mouse bearing A549 cell xenografts assessed as relative tumor volume at 1.5 mg/kg, iv; format: functional, Homo sapiens; procedure, shortened: as §2
Mus musculus [8] = experiment: Effect on Body weight in nude BALB/c mouse bearing A549 cell xenografts at 6 mg/kg, iv; format: functional; procedure, shortened: as §2
Mus musculus [9] = experiment: Effect on Body weight in nude BALB/c mouse bearing A549 cell xenografts at 3 mg/kg, iv; format: functional; procedure, shortened: as §2
A549 [10] = experiment: Antitumor activity in nude BALB/c mouse bearing A549 cell xenografts assessed as tumor growth inhibition at 3 mg/kg, iv after 12 days; format: functional, Homo sapiens; conditions: A549, 288 h; procedure, shortened: as §3
Mus musculus [11] = experiment: Effect on Body weight in nude BALB/c mouse bearing A549 cell xenografts at 10 mg/kg, iv; format: functional
Procedure, shortened: (§4)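 Female 7-week-old SPF BALB/cA nude mice (18-22 g) received 2.5 × 10^6 A549 cells subcutaneously in the axilla. Once tumors reached 100-300 mm3, they were dosed iv at 10 mg/kg on days 1 and 4 (6 mice; 12 controls). Tumor volume and body weight were measured three times weekly. Inhibition was computed from mean relative tumor volume versus control on day 12 after dosing. Means ± SD, Student's t test.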

A549 [12] = experiment: Antitumor activity in nude BALB/c mouse bearing A549 cell xenografts assessed as tumor growth inhibition at 10 mg/kg, iv after 12 days; format: functional, Homo sapiens; conditions: A549, 288 h; procedure, shortened: as §4
A549 [13] = experiment: Antitumor activity in nude BALB/c mouse bearing A549 cell xenografts assessed as relative tumor volume at 10 mg/kg, iv; format: functional, Homo sapiens; procedure, shortened: as §4

SMILES | IC50 (HeLa) | IC50 (A549 [1]) | further results
CCC1=C[C@@H]2CN(CCc3c([nH]c4ccccc34)[C@@](C(=O)OC)(c3cc4c(cc3OC)N(C)[C@H]3[C@](O)(CNC(=O)OCc5ccc([N+](=O)[O-])cc5)[C@H](OC(C)=O)[C@]5(CC)C=CCN6CC[C@]43[C@@H]65)C2)C1 | 10 nM | 38 nM | –
CCCCCOC(=O)NC[C@]1(O)[C@H](OC(C)=O)[C@]2(CC)C=CCN3CC[C@@]4(c5cc([C@@]6(C(=O)OC)C[C@@H]7C=C(CC)CN(CCc8c6[nH]c6ccccc86)C7)c(OC)cc5N(C)[C@@H]14)[C@@H]32 | 184 nM | 426 nM | –
CCOC(=O)NC[C@]1(O)[C@H](OC(C)=O)[C@]2(CC)C=CCN3CC[C@@]4(c5cc([C@@]6(C(=O)OC)C[C@@H]7C=C(CC)CN(CCc8c6[nH]c6ccccc86)C7)c(OC)cc5N(C)[C@@H]14)[C@@H]32 | 16 nM | 51 nM | –
CCC1=C[C@@H]2CN(CCc3c([nH]c4ccccc34)[C@@](C(=O)OC)(c3cc4c(cc3OC)N(C)[C@H]3[C@](O)(CNC(=O)OC(C)(C)C)[C@H](OC(C)=O)[C@]5(CC)C=CCN6CC[C@]43[C@@H]65)C2)C1 | 96 nM | 604 nM | –
CCC1=C[C@@H]2CN(CCc3c([nH]c4ccccc34)[C@@](C(=O)OC)(c3cc4c(cc3OC)N(C)[C@H]3[C@](O)(CNC(=O)OCc5ccc6c(c5)OCO6)[C@H](OC(C)=O)[C@]5(CC)C=CCN6CC[C@]43[C@@H]65)C2)C1 | 17 nM | 75 nM | –
CCC1=C[C@@H]2CN(CCc3c([nH]c4ccccc34)[C@@](C(=O)OC)(c3cc4c(cc3OC)N(C)[C@H]3[C@](O)(CNC(=O)OC5CCC5)[C@H](OC(C)=O)[C@]5(CC)C=CCN6CC[C@]43[C@@H]65)C2)C1 | 23 nM | 121 nM | –
CCC1=C[C@@H]2CN(CCc3c([nH]c4ccccc34)[C@@](C(=O)OC)(c3cc4c(cc3OC)N(C)[C@H]3[C@](O)(CNC(=O)OC5CCCCC5)[C@H](OC(C)=O)[C@]5(CC)C=CCN6CC[C@]43[C@@H]65)C2)C1 | 250 nM | 381 nM | –
CCC1=C[C@@H]2CN(CCc3c([nH]c4ccccc34)[C@@](C(=O)OC)(c3cc4c(cc3OC)N(C)[C@H]3[C@](O)(CNC(=O)OCc5cccc(Cl)c5)[C@H](OC(C)=O)[C@]5(CC)C=CCN6CC[C@]43[C@@H]65)C2)C1 | 39 nM | 203 nM | –
CCC1=C[C@@H]2CN(CCc3c([nH]c4ccccc34)[C@@](C(=O)OC)(c3cc4c(cc3OC)N(C)[C@H]3[C@](O)(CNC(=O)OC(C)C)[C@H](OC(C)=O)[C@]5(CC)C=CCN6CC[C@]43[C@@H]65)C2)C1 | 27 nM | 162 nM | –
CCC1=C[C@@H]2CN(CCc3c([nH]c4ccccc34)[C@@](C(=O)OC)(c3cc4c(cc3OC)N(C)[C@H]3[C@](O)(CNC(=O)OCCOC)[C@H](OC(C)=O)[C@]5(CC)C=CCN6CC[C@]43[C@@H]65)C2)C1 | 14 nM | 65 nM | –
CCC1=C[C@@H]2CN(CCc3c([nH]c4ccccc34)[C@@](C(=O)OC)(c3cc4c(cc3OC)N(C)[C@H]3[C@](O)(CNC(=O)OCC5CC5)[C@H](OC(C)=O)[C@]5(CC)C=CCN6CC[C@]43[C@@H]65)C2)C1 | 13 nM | 61 nM | –
CCC1=C[C@@H]2CN(CCc3c([nH]c4ccccc34)[C@@](C(=O)OC)(c3cc4c(cc3OC)N(C)[C@H]3[C@](O)(CNC(=O)OCc5ccc(Cl)cc5)[C@H](OC(C)=O)[C@]5(CC)C=CCN6CC[C@]43[C@@H]65)C2)C1 | 6 nM | 89 nM | –
CCC1=C[C@@H]2CN(CCc3c([nH]c4ccccc34)[C@@](C(=O)OC)(c3cc4c(cc3OC)N(C)[C@H]3[C@](O)(CNC(=O)OCCBr)[C@H](OC(C)=O)[C@]5(CC)C=CCN6CC[C@]43[C@@H]65)C2)C1 | 30 nM | 131 nM | –
CCC1=C[C@@H]2CN(CCc3c([nH]c4ccccc34)[C@@](C(=O)OC)(c3cc4c(cc3OC)N(C)[C@H]3[C@](O)(CNC(=O)OCc5ccccc5)[C@H](OC(C)=O)[C@]5(CC)C=CCN6CC[C@]43[C@@H]65)C2)C1 | 54 nM | 57 nM | –
CCC1=C[C@@H]2CN(CCc3c([nH]c4ccccc34)[C@@](C(=O)OC)(c3cc4c(cc3OC)N(C)[C@H]3[C@](O)(CNC(=O)OCc5ccc(OC)cc5)[C@H](OC(C)=O)[C@]5(CC)C=CCN6CC[C@]43[C@@H]65)C2)C1 | 8 nM | 67 nM | –
CCC1=C[C@@H]2CN(CCc3c([nH]c4ccccc34)[C@@](C(=O)OC)(c3cc4c(cc3OC)N(C)[C@H]3[C@](O)(CNC(=O)Oc5ccccc5OC)[C@H](OC(C)=O)[C@]5(CC)C=CCN6CC[C@]43[C@@H]65)C2)C1 | 148 nM | 609 nM | –
CCC1=C[C@@H]2CN(CCc3c([nH]c4ccccc34)[C@@](C(=O)OC)(c3cc4c(cc3OC)N(C)[C@H]3[C@](O)(CNC(=O)OC)[C@H](OC(C)=O)[C@]5(CC)C=CCN6CC[C@]43[C@@H]65)C2)C1 | 9 nM | 38 nM | Activity (A549 [2]): 3.48; inhibition in vivo at 1.5 mg/kg (A549 [3]): 26%; Activity (Mus musculus [4]): 21.3 g; inhibition in vivo at 6 mg/kg (A549 [5]): 68.5%; Activity (A549 [6]): 6.96; Activity (A549 [7]): 8.18; Activity (Mus musculus [8]): 18.8 g; Activity (Mus musculus [9]): 20.4 g; inhibition in vivo at 3 mg/kg (A549 [10]): 37.1%
CCC1=C[C@@H]2CN(CCc3c([nH]c4ccccc34)[C@@](C(=O)OC)(c3cc4c(cc3OC)N(C)[C@H]3[C@](O)(CNC(=O)Oc5ccccc5)[C@H](OC(C)=O)[C@]5(CC)C=CCN6CC[C@]43[C@@H]65)C2)C1 | 199 nM | 110 nM | –
CCC1=C[C@@H]2CN(CCc3c([nH]c4ccccc34)[C@@](C(=O)OC)(c3cc4c(cc3OC)N(C)[C@H]3[C@](O)(CNC(=O)OCc5ccccc5OC)[C@H](OC(C)=O)[C@]5(CC)C=CCN6CC[C@]43[C@@H]65)C2)C1 | 69 nM | 200 nM | –
CCC1=C[C@@H]2CN(CCc3c([nH]c4ccccc34)[C@@](C(=O)OC)(c3cc4c(cc3OC)N(C)[C@H]3[C@](O)(CNC(=O)OCC(C)C)[C@H](OC(C)=O)[C@]5(CC)C=CCN6CC[C@]43[C@@H]65)C2)C1 | 67 nM | 66 nM | –
CCC1=C[C@@H]2CN(CCc3c([nH]c4ccccc34)[C@@](C(=O)OC)(c3cc4c(cc3OC)N(C)[C@H]3[C@](O)(CNC(=O)Oc5ccc(OC)cc5)[C@H](OC(C)=O)[C@]5(CC)C=CCN6CC[C@]43[C@@H]65)C2)C1 | 49 nM | 365 nM | –
CCC1=C[C@@H]2CN(CCc3c([nH]c4ccccc34)[C@@](C(=O)OC)(c3cc4c(cc3OC)N(C)[C@H]3[C@](O)(CNC(=O)OCc5ccccc5[N+](=O)[O-])[C@H](OC(C)=O)[C@]5(CC)C=CCN6CC[C@]43[C@@H]65)C2)C1 | 66 nM | 61 nM | –
CCC1=C[C@@H]2CN(CCc3c([nH]c4ccccc34)[C@@](C(=O)OC)(c3cc4c(cc3OC)N(C)[C@H]3[C@](O)(CNC(=O)OC5CCCC5)[C@H](OC(C)=O)[C@]5(CC)C=CCN6CC[C@]43[C@@H]65)C2)C1 | 132 nM | 177 nM | –
CCC1=C[C@@H]2CN(C1)Cc1c([nH]c3ccccc13)[C@@](C(=O)OC)(c1cc3c(cc1OC)N(C)[C@H]1[C@@](O)(C(=O)OC)[C@H](OC(C)=O)[C@]4(CC)C=CCN5CC[C@]31[C@@H]54)C2 [VINORELBINE] | 26 nM | 49 nM | Activity (Mus musculus [11]): 16.4 g; inhibition in vivo at 10 mg/kg (A549 [12]): 75.9%; Activity (A549 [13]): 2.66
